Screening results deposited in PubChem by The Scripps Research Institute Molecular Screening Center.
CHRM4 antagonist – antagonists of human muscarinic M4 receptor (CHRM4); CHO-hM4 cells, ACh EC80, Fluo-8 calcium fluorescence; P08173; hit rate 0.73% among 360,000; inhibition, % at 3 µM;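 active means inhibition above its plate's cutoff, the mean inhibition of sample wells plus 3 SD, cut at about 27% in these data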;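 further: 0% = acetylcholine EC80 with DMSO and 100% = DMSO without agonist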
CHRM5 antagonist – blocks acetylcholine activation of human M5 receptor. P08912. CHO-hM5 cells, Fluo-8 calcium fluorescence, ACh EC80. inhibition, % at 3 µM. hit rate 0.59% among 360,000. AID 624040;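 active means inhibition above a per-plate cutoff, the mean of that plate's test compounds plus 3 SD, cut at about 27% in these data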;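 further: 0% = acetylcholine EC80 with DMSO and 100% = DMSO without agonist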
Target sequence (P08912 whole entry, looked up): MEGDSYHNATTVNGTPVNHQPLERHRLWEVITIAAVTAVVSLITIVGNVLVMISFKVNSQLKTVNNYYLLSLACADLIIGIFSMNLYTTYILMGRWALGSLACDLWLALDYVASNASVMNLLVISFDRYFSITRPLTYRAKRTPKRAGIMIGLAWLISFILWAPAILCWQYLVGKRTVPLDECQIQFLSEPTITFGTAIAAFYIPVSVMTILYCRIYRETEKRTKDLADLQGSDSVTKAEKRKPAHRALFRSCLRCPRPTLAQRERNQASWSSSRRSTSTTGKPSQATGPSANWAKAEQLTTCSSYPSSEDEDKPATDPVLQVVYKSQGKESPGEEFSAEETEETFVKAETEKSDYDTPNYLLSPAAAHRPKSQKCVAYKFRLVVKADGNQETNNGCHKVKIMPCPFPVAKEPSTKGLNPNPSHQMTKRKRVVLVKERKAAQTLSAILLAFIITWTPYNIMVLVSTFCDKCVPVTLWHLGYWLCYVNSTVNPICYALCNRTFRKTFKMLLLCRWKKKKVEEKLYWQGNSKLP
M4 PAM – CHRM4 positive allosteric modulation. hit rate 0.4% among 360,000. CHO-K1 hM4/Gqi5, Fluo-8 calcium fluorescence, ACh EC20; 0% = ACh EC20, 100% = maximal ACh. P08173. activation, % at 3 µM;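 active means activation above its plate's cutoff, the mean activation of sample wells plus 3 SD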
M5 PAM – positive allosteric modulators of human muscarinic M5 receptor. hit rate 0.3% among 360,000. activation, % at 3 µM. P08912. CHO-K1 hM5, Fluo-8 calcium, ACh EC20 PAM; 0% = ACh EC20, 100% = ACh EC100;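 active means activation above the run cutoff, the mean activation of all test compounds plus 3 SD, cut at about 18% in these data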
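System: CHO-K1 hM5 cells. Reagent: acetylcholine, EC20 level. Compound dosing: single dose, 3 µM nominal final test concentration. Timing: Post-acetylcholine fluorescence recording 140 s. Detection: Fluo-8 calcium fluorescence. Read-out: % activation, ACh-normalized. Benchmarks: ACh EC20 and EC100 wells. Repeats: singlicate, one well per test compound.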
CHRM4 agonist – CHRM4 agonism in calcium assay; P08173; hit rate 0.14% among 360,000; CHO-K1 hM4/Gqi5, Fluo-8 calcium fluorescence; vehicle 0%, full acetylcholine response 100%; activation, % at 3 µM;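 active means activation above the run mean over all test wells plus 3 SD, cut at about 32% in these data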;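 further: peak over basal fluorescence ratio per well then scaled between controls; 0% = DMSO wells and 100% = acetylcholine at EC100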
CHRM5 agonist – agonists of human muscarinic M5 receptor (CHRM5). hit rate 0.19% among 360,000. activation, % at 3 µM. CHO-K1 hM5 cells, Fluo-8 calcium fluorescence; 0% DMSO wells, 100% maximal acetylcholine response. P08912;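 active means activation above the run's mean over test compounds plus 3 SD, cut at about 23% in these data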;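 further: signal is peak over basal fluorescence ratio across the kinetic read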
The depositor's hits bear a star. Compounds with a hit are over-represented: about 1.9% of the library has one in this group of screens.

SMILES | CHRM4 antagonist | CHRM5 antagonist | M4 PAM | M5 PAM | CHRM4 agonist | CHRM5 agonist
COc1ccc(CNC(=O)CCNC(=O)C2CCN(S(=O)(=O)c3ccc(OC)cc3)CC2)cc1 | -14.7 | -0.6 | 19.5* | -6.8 | 0.1 | -1.0
CCc1ccc2c(c1)cc(CN(C(=S)Nc1ccccc1)C1CC1)c1nnnn12 | -14.7 | 3.9 | 32.4* | 3.3 | -0.2 | -2.1
Clc1cc(Br)ccc1OCCCNCc1ccccc1 | 8.9 | 6.2 | -11.1 | -3.1 | 14.2 | 2.9
CC(C)(C)c1ccc(C(=O)N2CCC2(C)C(=O)Nc2cccc(C#N)c2)cc1 (stereo not drawn) | -6.6 | 3.2 | -7.8 | -4.7 | 1.8 | 0.3
CN(C)C(C)(C)/C=C/C(O)(c1ccccc1)c1ccccc1 | 70.5* | 63.5* | -16.1 | -30.1 | 6.6 | -19.9
COc1ccc(-c2nnc(-c3ccc(OCC(C)C)cc3)o2)cc1 | -5.6 | -6.3 | 22.1* | 9.0 | 1.8 | -3.7
CCOc1ccccc1NC(=O)C(OC(=O)c1ccc(CC)cc1)c1ccccc1 (stereo not drawn) | -23.7 | 1.1 | 5.7 | -1.7 | -0.1 | -2.9
O=C(Nc1ccc(-c2ccco2)cc1)C1CCCN(Cc2ccco2)C1 (stereo not drawn) | 9.2 | 5.2 | -0.8 | -4.2 | 2.0 | -2.3
COc1ccc(-n2nc(C(=O)NCC(=O)N3CCN(Cc4ccccc4)CC3)c3ccccc3c2=O)cc1OC | 16.8 | 29.3* | -13.8 | -11.8 | 17.6 | -1.2
CCOC(=O)N1CCN(C(=O)c2ccc(CS(=O)(=O)c3ccccc3OC)o2)CC1 | -10.1 | 3.1 | 0.4 | 1.2 | 2.2 | -0.6
NC(Cc1ccccc1)c1csc(NC(=O)Nc2ccccc2Oc2ccccc2)n1 (stereo not drawn) | 15.1 | 6.3 | -6.1 | -3.8 | 11.3 | 0.8
Oc1ccccc1CN1CCC(C(O)(c2ccccc2)c2ccccc2)CC1 | 0.9 | 3.4 | -7.7 | -2.1 | 1.2 | -8.3
O=C(CSc1nnc(CNc2ccc(F)cc2)o1)c1ccccc1 | -21.3 | -1.6 | 22.8* | 5.5 | 3.7 | -2.5
COC(C(=O)Nc1ccccc1C(=O)N1CCOCC1)c1ccccc1 (stereo not drawn) | 1.0 | 8.8 | 3.3 | -5.9 | 0.6 | -2.1
CN(c1ccccc1)S(=O)(=O)c1cccc(NC(=O)CSc2nncs2)c1 | 27.1* | 24.9 | -23.7 | -17.1 | 14.8 | 8.2
S=C(NCc1cccnc1)Nc1cc(Cl)cc(Cl)c1 | -2.3 | 30.4* | -15.0 | -22.4 | 16.5 | 1.7
CC#CC[N+](C)(C)CCCCCCCC | 12.2 | 1.0 | -5.5 | -1.6 | -0.2 | -14.8
Cc1ccc(NC(=O)c2sc3nc(C)cc(C)c3c2N)cc1 | -21.2 | 3.7 | 15.6* | -2.3 | 3.6 | -9.2
Cc1cc(/C=N/NC(=O)c2ccsc2)c(C)n1-c1cnccn1 | 9.5 | 0.1 | 7.4 | 28.2* | 1.2 | 3.0
Cc1ccc(NC(=O)c2oc3ccccc3c2COC(C)C)cc1S(=O)(=O)N1CCOCC1 | 0.9 | 0.4 | -7.7 | -1.1 | 4.8 | -2.0
O=c1[nH]c(-c2ccccc2)nn1-c1ccc(Br)cc1Br | -7.2 | -14.2 | -3.0 | -11.1 | 0.7 | 3.4
COCCNC(=O)C(=O)NCCN1CCNCC1 | 5.2 | 1.4 | 1.6 | 9.0 | -0.3 | -2.0
Cc1ccccc1-c1cc(C(=O)O)n(CC2CC(c3cccnc3)=NO2)n1 (stereo not drawn) | -14.2 | -3.9 | 15.4 | -2.1 | 0.3 | 2.4
CCN1C(=O)[C@H]2[C@@H](c3ccc(-c4ccc(C(C)=O)cc4)cc3)N[C@@](Cc3ccccc3)(C(=O)OC)[C@H]2C1=O | -11.4 | -2.4 | 23.8* | -4.5 | 2.2 | -1.3
CC(CCC(=O)O)C1CCC2C3C(O)CC4CC(O)CCC4(C)C3CC(O)C12C (stereo not drawn) | 6.7 | -0.1 | -3.8 | 2.5 | -0.7 | 1.8
SMILES | CHRM4 antagonist | CHRM5 antagonist | M4 PAM | M5 PAM | CHRM4 agonist | CHRM5 agonist
CCc1ccc(N2CC(C(=O)Nc3ccc4c(c3)OCCO4)CC2=O)cc1 (stereo not drawn) | 8.5 | 11.9 | -10.4 | -4.4 | -0.1 | -1.9
CN(Cc1ccc(Cl)c(Cl)c1)C(C(=O)NCc1ccccc1)c1ccc(C(F)(F)F)cc1 (stereo not drawn) | 22.4 | -0.6 | -17.4 | -19.0 | 3.1 | -4.9
CCOc1ccccc1C(=O)NC(C(=O)N(C)Cc1ccc2c(c1)OCO2)C(C)C (stereo not drawn) | 11.2 | 13.6 | -5.1 | -5.3 | 7.7 | 4.0
CN(C)CCC#CC(O)(c1ccccc1)c1ccccc1 | 31.6* | 37.6* | -14.9 | -19.5 | 0.5 | -9.0
COc1ccc(Oc2ncnc3sccc23)cc1 | -11.5 | -7.5 | 10.9 | 18.3* | 2.0 | -1.6
C=CCNC(=O)N1CCC(n2nccc2NC(=O)CCCc2ccccc2)CC1 | -7.2 | -3.5 | 3.8 | 5.9 | 0.4 | -3.6
Cc1cc2cc(CNC(=S)NC3CCCCC3)ccc2[nH]1 | -8.8 | 6.1 | 10.7 | -2.4 | 1.5 | 1.1
Cc1ccc(CNC(=O)C2COc3ccccc3O2)cc1 (stereo not drawn) | 3.5 | 11.2 | -3.3 | 4.4 | -0.2 | 0.5
C=CC[C@H](CC(=O)N(CCO)Cc1ccccc1)C(=O)NC[C@H](OC(=O)[C@@H](CC=C)Cc1ccc(F)cc1)c1ccccc1 | 30.2* | 20.1 | -14.4 | -30.1 | 21.4 | 0.1
Cc1ccccc1N1CCN(CCN2C(=O)CC(=C3c4ccccc4-c4ccccc43)C2=O)CC1 | -10.8 | -3.8 | 14.1 | 5.8 | 0.5 | 1.7
O=C(C(=O)N(Cc1ccccc1)Cc1ccccc1)c1c(-c2ccccc2)[nH]c2ccccc12 | 31.1* | 20.7 | -12.4 | -17.4 | 18.9 | 4.1
CCCCCCCCCCCCCCCC[n+]1cccc2ccccc21 | 51.6* | 63.5* | -14.7 | -19.7 | -0.7 | -8.4
C[C@H](CO)N1C[C@H](C)[C@@H](CN(C)Cc2ccc(Cl)c(Cl)c2)Oc2c(NC(=O)Cc3ccccc3)cccc2C1=O | 31.2* | 7.5 | -7.6 | -28.2 | 20.6 | -3.1
Cc1ccc(C)c(CSc2nc3[nH]ncc3c(=O)[nH]2)c1 | 3.4 | 2.3 | -1.8 | -4.1 | 5.4 | 4.1
COc1ccc(CNC(=O)CN(C2CCCCC2)S(C)(=O)=O)cc1 | -5.0 | -2.9 | 26.0* | 7.0 | 2.2 | -3.1
